# Experimental data as given in ChEMBL document CHEMBL1782031, “Urea/thiourea derivatives of quinazolinone-lysine conjugates: synthesis and structure-activity relationships of a new series of antimicrobials” (2011).
# Assays:
# Assay type in all cases: functional
# Conditions in all cases: read-out: DIZ
# Bacillus subtilis = assay: Antibacterial activity against Bacillus subtilis at 10 ug/disc after 24 hrs by disc diffusion method
# How it was run: (§1)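 Disc diffusion assay. Discs were held at 4 °C for 2 h so the compounds could diffuse, then incubated at 28 °C. Inhibition zone diameters were measured in mm after 24 h. Each compound was tested in triplicate.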
# Escherichia coli = assay: Antibacterial activity against Escherichia coli at 10 ug/disc after 24 hrs by disc diffusion method; how it was run: as §1
# Pseudomonas fluorescens = assay: Antibacterial activity against Pseudomonas fluorescens at 10 ug/disc after 24 hrs by disc diffusion method; how it was run: as §1
# [1] = Antibacterial activity against Xanthomonas campestris pvs. at 10 ug/disc after 24 hrs by disc diffusion method; how it was run: as §1
# Xanthomonas oryzae = assay: Antibacterial activity against Xanthomonas oryzae at 10 ug/disc after 24 hrs by disc diffusion method
Compound,zone of inhibition at 10 µg/disc (Bacillus subtilis),zone of inhibition at 10 µg/disc (Escherichia coli),zone of inhibition at 10 µg/disc (Pseudomonas fluorescens),zone of inhibition at 10 µg/disc [1],zone of inhibition at 10 µg/disc (Xanthomonas oryzae)
Cc1ccccc1NC(=S)NCCCC[C@H](NC(=O)CCCc1nc2ccccc2c(=O)[nH]1)C(=O)O,23 mm,24 mm,25 mm,26 mm,25 mm
COC(=O)[C@H](CCCCNC(=S)Nc1ccc(F)cc1C)NC(=O)CCc1nc2ccccc2c(=O)[nH]1,33 mm,32 mm,34 mm,33 mm,34 mm
O=C(CCCc1nc2ccccc2c(=O)[nH]1)N[C@@H](CCCCNC(=S)Nc1cccc(F)c1)C(=O)O,34 mm,32 mm,32 mm,33 mm,34 mm
CN[C@@H]1[C@H](O[C@H]2[C@H](O[C@H]3[C@H](O)[C@@H](O)[C@H](N=C(N)N)[C@@H](O)[C@@H]3N=C(N)N)O[C@@H](C)[C@]2(O)C=O)O[C@@H](CO)[C@H](O)[C@H]1O [STREPTOMYCIN],17 mm,21 mm,23 mm,,
COC(=O)[C@H](CCCCNC(=O)OC(C)(C)C)NC(=O)CCCc1nc2ccccc2c(=O)[nH]1,6 mm,8 mm,8 mm,7 mm,9 mm
COC(=O)[C@H](CCCCNC(=O)Nc1ccc(OC)cc1)NC(=O)CCCc1nc2ccccc2c(=O)[nH]1,20 mm,21 mm,22 mm,24 mm,25 mm
O=C(CCc1nc2ccccc2c(=O)[nH]1)N[C@@H](CCCCNC(=S)Nc1cccc(F)c1)C(=O)O,36 mm,38 mm,34 mm,36 mm,36 mm
NCCCC[C@H](NC(=O)CCc1nc2ccccc2c(=O)[nH]1)C(=O)O,8 mm,9 mm,10 mm,10 mm,9 mm
COC(=O)[C@H](CCCCNC(=O)Nc1cccc(F)c1)NC(=O)CCc1nc2ccccc2c(=O)[nH]1,35 mm,36 mm,36 mm,37 mm,36 mm
CC(C)(C)OC(=O)NCCCC[C@H](NC(=O)CCCc1nc2ccccc2c(=O)[nH]1)C(=O)O,9 mm,10 mm,11 mm,12 mm,11 mm
CC(=O)NCCCC[C@H](NC(=O)CCCc1nc2ccccc2c(=O)[nH]1)C(=O)O,10 mm,11 mm,10 mm,14 mm,12 mm
COC(=O)[C@H](CCCCNS(C)(=O)=O)NC(=O)CCCc1nc2ccccc2c(=O)[nH]1,11 mm,9 mm,11 mm,12 mm,11 mm
COC(=O)[C@H](CCCCNS(C)(=O)=O)NC(=O)CCc1nc2ccccc2c(=O)[nH]1,8 mm,6 mm,9 mm,8 mm,11 mm
O=C(CCc1nc2ccccc2c(=O)[nH]1)N[C@@H](CCCCNC(=O)Nc1ccc(Cl)cc1)C(=O)O,28 mm,30 mm,32 mm,30 mm,30 mm
CN(C)[C@@H]1C(O)=C(C(N)=O)C(=O)[C@@]2(O)C(O)=C3C(=O)c4c(O)cccc4[C@@](C)(O)[C@H]3C[C@@H]12 [TETRACYCLINE],,,,19 mm,18 mm
COC(=O)[C@H](CCCCNC(C)=O)NC(=O)CCc1nc2ccccc2c(=O)[nH]1,9 mm,10 mm,12 mm,11 mm,12 mm
COC(=O)[C@H](CCCCNC(=O)OC(C)(C)C)NC(=O)CCc1nc2ccccc2c(=O)[nH]1,8 mm,9 mm,11 mm,12 mm,12 mm
COC(=O)[C@H](CCCCNC(=S)Nc1ccc(F)cc1C)NC(=O)CCCc1nc2ccccc2c(=O)[nH]1,32 mm,33 mm,33 mm,30 mm,32 mm

Compound,zone of inhibition at 10 µg/disc (Bacillus subtilis),zone of inhibition at 10 µg/disc (Escherichia coli),zone of inhibition at 10 µg/disc (Pseudomonas fluorescens),zone of inhibition at 10 µg/disc [1],zone of inhibition at 10 µg/disc (Xanthomonas oryzae)
O=C(CCc1nc2ccccc2c(=O)[nH]1)N[C@@H](CCCCNC(=O)Nc1cccc(F)c1)C(=O)O,35 mm,35 mm,34 mm,33 mm,34 mm
COC(=O)[C@H](CCCCN)NC(=O)CCc1nc2ccccc2c(=O)[nH]1,6 mm,8 mm,10 mm,9 mm,10 mm
CS(=O)(=O)NCCCC[C@H](NC(=O)CCc1nc2ccccc2c(=O)[nH]1)C(=O)O,9 mm,9 mm,12 mm,10 mm,10 mm
O=C(CCCc1nc2ccccc2c(=O)[nH]1)N[C@@H](CCCCNC(=O)Nc1ccc(Cl)cc1)C(=O)O,29 mm,28 mm,30 mm,28 mm,29 mm
COC(=O)[C@H](CCCCNC(=O)Nc1ccc(Cl)cc1)NC(=O)CCCc1nc2ccccc2c(=O)[nH]1,25 mm,26 mm,29 mm,28 mm,30 mm
Cc1cc(F)ccc1NC(=S)NCCCC[C@H](NC(=O)CCCc1nc2ccccc2c(=O)[nH]1)C(=O)O,33 mm,34 mm,34 mm,32 mm,33 mm
COC(=O)[C@H](CCCCNC(=S)Nc1cccc(F)c1)NC(=O)CCCc1nc2ccccc2c(=O)[nH]1,34 mm,35 mm,33 mm,34 mm,36 mm
Cc1ccccc1NC(=S)NCCCC[C@H](NC(=O)CCc1nc2ccccc2c(=O)[nH]1)C(=O)O,23 mm,23 mm,25 mm,28 mm,28 mm
COC(=O)[C@H](CCCCNC(=O)Nc1ccc(OC)cc1)NC(=O)CCc1nc2ccccc2c(=O)[nH]1,22 mm,23 mm,25 mm,26 mm,28 mm
Cc1cc(F)ccc1NC(=S)NCCCC[C@H](NC(=O)CCc1nc2ccccc2c(=O)[nH]1)C(=O)O,34 mm,33 mm,35 mm,34 mm,35 mm
COC(=O)[C@H](CCCCNC(=S)Nc1ccccc1C)NC(=O)CCc1nc2ccccc2c(=O)[nH]1,23 mm,22 mm,24 mm,27 mm,26 mm
COC(=O)[C@H](CCCCN)NC(=O)CCCc1nc2ccccc2c(=O)[nH]1,10 mm,9 mm,10 mm,12 mm,12 mm
COc1ccc(NC(=O)NCCCC[C@H](NC(=O)CCCc2nc3ccccc3c(=O)[nH]2)C(=O)O)cc1,22 mm,24 mm,23 mm,25 mm,26 mm
COc1ccc(NC(=O)NCCCC[C@H](NC(=O)CCc2nc3ccccc3c(=O)[nH]2)C(=O)O)cc1,24 mm,25 mm,27 mm,28 mm,28 mm
CC(C)(C)OC(=O)NCCCC[C@H](NC(=O)CCc1nc2ccccc2c(=O)[nH]1)C(=O)O,10 mm,11 mm,14 mm,13 mm,14 mm
COC(=O)[C@H](CCCCNC(=O)Nc1cccc(F)c1)NC(=O)CCCc1nc2ccccc2c(=O)[nH]1,36 mm,35 mm,34 mm,36 mm,35 mm
COC(=O)[C@H](CCCCNC(=S)Nc1cccc(F)c1)NC(=O)CCc1nc2ccccc2c(=O)[nH]1,36 mm,38 mm,36 mm,38 mm,35 mm
NCCCC[C@H](NC(=O)CCCc1nc2ccccc2c(=O)[nH]1)C(=O)O,14 mm,10 mm,12 mm,13 mm,12 mm
